Measured values: PMC7127420 (European Journal of Medicinal Chemistry, 2008)
Read-outs that look alike come from different tables or passages of the source.

Key:
[1] = system: human T-lymphocyte (CEM) cells; test: Cytostatic activity in mock-infected CEM cells; type: cell-based; conditions: concentration required to reduce mock-infected CEM cell viability by 50%
In short: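 Mock-infected CEM cell cultures were run alongside the HIV-infected CEM cultures. CC50 was the compound concentration inhibiting CEM cell proliferation by 50%.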

HIV-1(IIIB) [2] = conditions: ref [1], cited from earlier work; for EC50: read-out: EC50 HIV-1(IIIB), CEM cells
recombinant HIV-2 RT = recombinant HIV-2 RT (Human immunodeficiency virus type 2 subtype A, UniProt P04584); test: Anti-reverse transcriptase assay, HIV-2 RT; type: biochemical, HIV-2(ROD)
Chain of recombinant HIV-2 RT (P04584 613-1171 limits assumed): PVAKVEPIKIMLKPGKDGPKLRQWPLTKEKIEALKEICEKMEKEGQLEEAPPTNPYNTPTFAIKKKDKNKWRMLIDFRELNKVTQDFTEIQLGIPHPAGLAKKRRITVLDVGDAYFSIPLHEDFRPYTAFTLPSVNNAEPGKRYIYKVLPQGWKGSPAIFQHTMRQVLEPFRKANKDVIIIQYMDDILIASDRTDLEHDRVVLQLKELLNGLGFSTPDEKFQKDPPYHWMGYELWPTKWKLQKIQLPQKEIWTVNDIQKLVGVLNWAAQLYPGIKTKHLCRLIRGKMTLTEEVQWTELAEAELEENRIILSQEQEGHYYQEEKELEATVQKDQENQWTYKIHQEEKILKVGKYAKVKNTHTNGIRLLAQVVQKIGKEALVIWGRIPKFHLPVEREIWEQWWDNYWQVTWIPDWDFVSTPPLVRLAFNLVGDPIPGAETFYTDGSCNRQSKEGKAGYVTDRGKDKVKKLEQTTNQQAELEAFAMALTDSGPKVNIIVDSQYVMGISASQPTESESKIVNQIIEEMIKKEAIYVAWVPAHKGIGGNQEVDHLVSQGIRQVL
Chain of recombinant HIV-2 RT (P04584 613-1051 partner limits assumed): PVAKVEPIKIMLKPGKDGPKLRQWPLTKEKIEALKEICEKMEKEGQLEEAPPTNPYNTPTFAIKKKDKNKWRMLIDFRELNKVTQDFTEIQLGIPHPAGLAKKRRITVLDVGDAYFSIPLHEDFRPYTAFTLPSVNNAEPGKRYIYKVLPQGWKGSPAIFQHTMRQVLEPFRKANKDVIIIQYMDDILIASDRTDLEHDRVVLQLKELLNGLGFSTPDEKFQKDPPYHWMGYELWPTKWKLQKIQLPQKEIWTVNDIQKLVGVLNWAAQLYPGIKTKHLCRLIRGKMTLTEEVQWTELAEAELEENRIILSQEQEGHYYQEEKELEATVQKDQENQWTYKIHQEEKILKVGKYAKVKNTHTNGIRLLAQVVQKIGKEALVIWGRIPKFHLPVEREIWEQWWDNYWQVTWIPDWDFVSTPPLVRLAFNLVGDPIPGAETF
In short: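 Recombinant RT derived from HIV-2(ROD). Substrate was [8-3H]dGTP (2.5 μM) on poly(C).oligo(dG)12–18 (0.1 mM), with inhibitor at various concentrations. Incubated 37 °C for 30 min, then stopped with yeast RNA and trichloroacetic acid in Na4P2O7 and held on ice 30 min. Acid-insoluble radioactivity was counted; IC50 was the concentration giving 50% inhibition of RT activity.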

HIV-2(ROD) = conditions: read-out: EC50 HIV-2(ROD); CEM cells; racemic mixture; ref [1]; cited from earlier work
[3] = system: human T-lymphocyte (CEM) cells; conditions: mock-infected CEM cells; racemic mixture; ref [1]; cited from earlier work
HIV-1(IIIB) [4] = test: Inhibition of HIV-1; type: cell-based, Human immunodeficiency virus type 1; conditions: relative to 8

## 2-Adamantan-1-ylmethyl-3-(2-dimethylaminoethyl)-thiazolidin-4-one [Compound 20]
[1]
  CC50: 43 ± 20.1 µM

## Cc1cc(C)nc(N2C(=O)CSC2C23CC4CC(CC(C4)C2)C3)c1 (single isomer, unassigned) [levo isomer]
HIV-1(IIIB) [2]
  fold less active than the (+)-isomer (anti-HIV-1 activity): more than 60 fold

## Cc1cc(C)nc(N2C(=O)CS[C@@H]2C23CC4CC(CC(C4)C2)C3)c1 (single isomer, unassigned; (+)) [7 (R enantiomer), (+)-2-adamantan-1-yl-3-(4,6-dimethyl-pyridin-2-yl)-thiazolidin-4-one, reference compound]
HIV-1(IIIB) [2]
  EC50: 0.178 µM
Recombinant HIV-2 RT
  IC50: > 600 µM

## Cc1cc(C)nc(N2C(=O)CSC2C23CC4CC(CC(C4)C2)C3)c1 (stereo not shown) [Compound 7, 2-adamantan-1-yl-3-(4,6-dimethylpyridin-2-yl)-thiazolidin-4-one]
HIV-1(IIIB) [2]
  EC50: 0.35 ± 0.175 µM
HIV-2(ROD)
  EC50: > 12 µM
[3]
  CC50: 42 ± 8.1 µM

## Cc1ccnc(N2C(=O)CSC2C23CC4CC(CC(C4)C2)C3)n1 (stereo not shown) [Compound 10, 2-Adamantan-1-yl-3-(4-methylpyrimidin-2-yl)-thiazolidin-4-one]
HIV-1(IIIB) [4]
  fold reduction in antiviral potency (anti-HIV-1): 6 fold

## Cc1cc(C)nc(N2C(=O)CSC2CC23CC4CC(CC(C4)C2)C3)n1 (stereo not shown) [Compound 12, 2-Adamantan-1-ylmethyl-3-(2,6-methylpyrimidin-2-yl)-thiazolidin-4-one]
HIV-1(IIIB) [4]
  fold reduction in antiviral potency (anti-HIV-1): 13 fold

## O=C1CSC(c2c(Cl)cccc2Cl)N1CC12CC3CC(CC(C3)C1)C2 (stereo not shown) [Compound 24, 3-Adamantan-1-ylmethyl-2-(2,6-dichlorophenyl)-thiazolidin-4-one]
Recombinant HIV-2 RT
  IC50: ≥ 600 µM

## O=C1CSC(c2c(Cl)cccc2Cl)N1CCC12CC3CC(CC(C3)C1)C2 (stereo not shown) [Compound 25, 3-(2-Adamantan-1-ylethyl)-2-(2,6-dichlorophenyl)-thiazolidin-4-one]
Recombinant HIV-2 RT
  IC50: > 600 µM

## O=C1CSC(c2c(F)cccc2F)N1CC12CC3CC(CC(C3)C1)C2 (stereo not shown) [Compound 28, 3-Adamantan-1-ylmethyl-2-(2,6-difluorophenyl)-thiazolidin-4-one]
Recombinant HIV-2 RT
  IC50: > 600 µM

## O=C1CSC(c2c(F)cccc2F)N1CCC12CC3CC(CC(C3)C1)C2 (stereo not shown) [Compound 29, 3-(2-Adamantan-1-ylethyl)-2-(2,6-difluorophenyl)-thiazolidin-4-one]
Recombinant HIV-2 RT
  IC50: ≥ 600 µM
